According to ChEMBL document CHEMBL1641401, “Synthesis of antimitotic polyalkoxyphenyl derivatives of combretastatin using plant allylpolyalkoxybenzenes” (2010):
Calls of active or inactive are those of the source.

Legend:
Paracentrotus lividus [1] = test: Antimitotic activity against Paracentrotus lividus embryo assessed as cleavage alteration after 2.5 to 6 hrs post fertilization by sea urchin embryo assay; type: functional
In short: (§1)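 Fertilized sea urchin eggs, cultured at room temperature in filtered seawater with paddle agitation (60 rpm), exposed 10-25 min post-fertilization (45-60 min before first cleavage) to 2-fold decreasing concentrations as a monolayer, up to 2000 embryos/mL. Stocks: 5 mM in 95% EtOH, or 5-20 mM in DMSO then 10-fold diluted in 95% EtOH. Cleavage scored microscopically 2.5-6 h post-fertilization. EC = threshold concentration causing cleavage alteration with death before hatching or full arrest.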

Paracentrotus lividus [2] = test: Antimitotic activity against Paracentrotus lividus embryo assessed as cleavage arrest after 2.5 to 6 hrs post fertilization by sea urchin embryo assay; type: functional; in short: as §1
Paracentrotus lividus [3] = test: Antimitotic activity against Paracentrotus lividus embryo assessed as embryo spinning after 0.5 to 20 hrs post dose by sea urchin embryo assay; type: functional
In short: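 Free-swimming blastulae from the same culture treated just after hatching (9-12 h post-fertilization) in filtered seawater at room temperature. Final DMSO at most 0.05%, EtOH at most 1%. Tubulin destabilization scored microscopically as loss of forward movement, settling to the vessel bottom and rapid spinning about the animal-vegetal axis.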

Paracentrotus lividus [4] = test: Antimitotic activity against Paracentrotus lividus embryo assessed as cleavage alteration up to 80 to 100 uM after 2.5 to 6 hrs post fertilization by sea urchin embryo assay; type: functional, organism-based
In short: (§2)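 Fertilized sea urchin eggs, treated 10-25 min after fertilization (45-60 min before first cleavage), exposed to 2-fold decreasing concentrations; monolayer in filtered seawater at room temperature, up to 2000 embryos/mL. Compounds from EtOH or DMSO stocks diluted in 95% EtOH; final DMSO ≤0.05%, EtOH ≤1%. Cleavage scored microscopically 2.5-6 h post-fertilization; EC = threshold concentration causing cleavage alteration with death before hatching or full mitotic arrest.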

Paracentrotus lividus [5] = test: Antimitotic activity against Paracentrotus lividus embryo assessed as cleavage alteration up to 5 uM after 2.5 to 6 hrs post fertilization by sea urchin embryo assay; type: functional, organism-based; in short: as §2

SMILES | EC (Paracentrotus lividus [1]) | EC (Paracentrotus lividus [2]) | EC (Paracentrotus lividus [3]) | Activity (Paracentrotus lividus [4]) | Activity (Paracentrotus lividus [5])
COc1ccc(/C=C\c2cc3c(cc2OC)OCCO3)cc1O | 0.02 µM | 0.2 µM | 1 µM |  | 
COc1cccc(-c2nnc(-c3ccc(OC)c(OC)c3)o2)c1 | 0.05 µM | 4 µM | 2 µM |  | 
COc1ccc(/C=C\c2ccc3c(c2)OCCO3)cc1O | 0.02 µM | 0.5 µM | 1 µM |  | 
COc1ccc(/C=C\c2cc(OC)c3c(c2OC)OCO3)cc1O | 0.02 µM | 0.1 µM | 1 µM |  | 
COc1ccc(-c2nc(-c3cc4c(c(OC)c3OC)OCO4)no2)cc1O | >4 µM | >4 µM | >4 µM |  | 
COc1ccc(-c2nc(-c3cc(OC)c4c(c3OC)OCO4)no2)cc1O | >4 µM | >4 µM | >4 µM |  | 
COc1ccc(-c2nnc(-c3cc(OC)c4c(c3)OCO4)[nH]2)cc1O | 2 µM | >4 µM | >5 µM |  | 
COc1ccc(/C=C\c2cc(OC)c3c(c2)OCO3)cc1O [Combretastatin A-2] | 0.002 µM | 0.01 µM | 0.05 µM |  | 
COc1ccc(-c2nnc(-c3ccc(OC)c(OC)c3)o2)cc1OC | 0.5 µM | 10 µM | 5 µM |  | 
COc1ccc(-c2nnc(-c3cc(OC)c(OC)c(OC)c3)o2)cc1O | >4 µM | >4 µM | >4 µM |  | 
COc1ccc(/C=C/c2cc(OC)c3c(c2)OCCO3)cc1O | 0.02 µM | 0.1 µM | 2 µM |  | 
COc1ccc(-c2nc(-c3c(Cl)c(OC)c4c(c3OC)OCO4)no2)cc1O | >4 µM | >4 µM |  |  | 
COc1ccc(/C=C\c2cc(OC)c(OC)c(OC)c2)cc1OP(=O)([O-])[O-].[Na+].[Na+] [FOSBRETABULIN DISODIUM] | 0.005 µM | 0.01 µM | 1 µM |  | 
COc1ccc(/C=C\c2cc(OC)c(OC)c(OC)c2)cc1O [COMBRETASTATIN A4] | 0.002 µM | 0.01 µM | 0.05 µM |  | 
COc1ccc(-c2nnc(-c3cccc(F)c3)o2)cc1OC | 1 µM | >4 µM | >5 µM |  | 
COc1ccc(-c2nnc(-c3cc4c(c(OC)c3OC)OCO4)[nH]2)cc1O | 4 µM | >4 µM | >4 µM |  | 
C=CCc1cc2c(c(OC)c1OC)OCO2 |  |  |  | inactive | 
COc1ccc(/C=C\c2cc3c(c(OC)c2OC)OCO3)cc1O | 0.01 µM | 0.2 µM | 0.5 µM |  | 
C/C=C/c1cc(OC)c2c(c1OC)OCO2 [ISOAPIOL] | 2 µM | 8 µM | >10 µM |  | 
COc1ccc(-c2nnc(-c3cc(OC)c4c(c3)OCO4)o2)cc1O | 0.5 µM | 2 µM | >5 µM |  | 
C=CCc1cc(OC)c2c(c1)OCO2 |  |  |  | inactive | 

SMILES | EC (Paracentrotus lividus [1]) | EC (Paracentrotus lividus [2]) | EC (Paracentrotus lividus [3]) | Activity (Paracentrotus lividus [4]) | Activity (Paracentrotus lividus [5])
COc1ccc(/C=C(/C(=O)O)c2cc(OC)c(OC)c(OC)c2)cc1O | >11.2 µM | >11.2 µM | >11.2 µM |  | 
C=CCc1cc(OC)c2c(c1OC)OCO2 |  |  |  | inactive | 
C/C=C/c1cc2c(c(OC)c1OC)OCO2 [ISODILLAPIOL] | 20 µM | 80 µM | >100 µM |  | 
COc1ccc(-c2nnc(-c3cc(OC)c(OC)c(OC)c3)[nH]2)cc1O | 4 µM | >4 µM | >4 µM |  | 
COc1cc(-c2noc(-c3ccc4c(c3)OCO4)n2)cc(OC)c1OC | >4 µM | >4 µM | >4 µM |  | 
COc1cc(/C=C/c2cc(OC)c3c(c2OC)OCO3)ccc1O | >4 µM | >4 µM | >5 µM |  | 
COc1ccc(/C=C/c2ccc3c(c2)OCCO3)cc1O | 0.1 µM | 1 µM | 2 µM |  | 
COc1ccc(/C=C/c2cc3c(c(OC)c2OC)OCO3)cc1O | 0.1 µM | 4 µM | 5 µM |  | 
COc1ccc(-c2nc(Cc3cc(OC)c4c(c3OC)OCO4)no2)cc1O | 4 µM | >4 µM | >5 µM |  | 
COc1ccc(-c2nc(-c3cc(OC)c4c(c3)OCO4)no2)cc1O | 4 µM | >4 µM | >4 µM |  | 
COc1ccc(/C=C\c2cc(OC)c(OC)c(OC)c2OC)cc1O | 0.02 µM | 0.1 µM | 1 µM |  | 
COc1ccc(/C=C/c2cc(OC)c3c(c2OC)OCO3)cc1O | 0.5 µM | 4 µM | 5 µM |  | 
COc1ccc(/C=C/c2cc(OC)c3c(c2)OCO3)cc1O | 0.02 µM | 0.1 µM | 1 µM |  | 
COc1cc(-c2nnc(-c3cc(OC)c4c(c3)OCO4)o2)cc(OC)c1OC | 0.5 µM | 2 µM | >5 µM |  | 
COc1ccc(-c2nnc(-c3cc(OC)c4c(c3OC)OCO4)[nH]2)cc1O | >4 µM | >4 µM | >4 µM |  | 
COc1ccc(/C=C\c2cc(OC)c3c(c2)OCCO3)cc1O | 0.002 µM | 0.01 µM | 0.05 µM |  | 
COc1ccc(/C=C/c2cc3c(cc2OC)OCCO3)cc1O | 0.1 µM | 2 µM | >5 µM |  | 
C/C=C/c1cc(OC)c(OC)c(OC)c1OC |  |  |  |  | inactive
C/C=C/c1cc(OC)c2c(c1)OCO2 [ISOMYRISTICIN] | >5 µM | >5 µM | >5 µM |  | 
COc1ccc(/C=C/c2cc(OC)c(OC)c(OC)c2OC)cc1O | 0.1 µM | 1 µM | 5 µM |  | 
